Converted amounts (≈) assume the structure as drawn.
What was measured:
Candida albicans [1] = experiment: Antifungal activity against Candida albicans ATCC 10231 assessed as fungal growth inhibition by double dilution method; format: functional
In short: (§1)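 Broth microdilution after CLSI M27-A3/M38-A2 with minor changes. Single colony grown overnight in YPD at 35 °C, 200 rpm. Compound final range 0.06-31.3 µg/mL; incubated 48 h at 35 °C.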

Candida albicans [2] = experiment: Antifungal activity against Candida albicans ATCC 64124 assessed as fungal growth inhibition by double dilution method; format: functional
In short: (§2)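 Broth microdilution after CLSI M27-A3/M38-A2 with minor modifications. A single colony was grown overnight in YPD at 35 °C with shaking at 200 rpm. Cells were mixed 1:1 with compound (final 0.06-31.3 µg/mL, from DMSO stocks) and incubated 48 h at 35 °C.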

Candida albicans [3] = experiment: Antifungal activity against itraconazole/fluconazole susceptible Candida albicans ATCC MYA-2876 assessed as fungal growth inhibition by double dilution method; format: functional; in short: as §2
Candida albicans [4] = experiment: Antifungal activity against itraconazole/fluconazole resistant Candida albicans ATCC 90819 assessed as fungal growth inhibition by double dilution method; format: functional; in short: as §2
Candida albicans [5] = experiment: Antifungal activity against itraconazole/fluconazole susceptible Candida albicans ATCC MYA-2310 assessed as fungal growth inhibition by double dilution method; format: functional; in short: as §2
Candida albicans [6] = experiment: Antifungal activity against itraconazole/fluconazole resistant Candida albicans ATCC MYA-1237 assessed as fungal growth inhibition by double dilution method; format: functional; in short: as §2
Candida albicans [7] = experiment: Antifungal activity against itraconazole/fluconazole resistant Candida albicans ATCC MYA-1003 assessed as fungal growth inhibition by double dilution method; format: functional; in short: as §2
Nakaseomyces glabratus [8] = experiment: Antifungal activity against Candida glabrata ATCC 2001 assessed as fungal growth inhibition by double dilution method; format: functional; in short: as §1
Pichia kudriavzevii [9] = experiment: Antifungal activity against Pichia kudriavzevii ATCC 6258 assessed as fungal growth inhibition by double dilution method; format: functional; in short: as §1
Nakaseomyces glabratus [10] = experiment: Antifungal activity against Candida glabrata ATCC 22019 assessed as fungal growth inhibition by double dilution method; format: functional; in short: as §1
[Candida] auris [11] = Antifungal activity against Candida auris AR Bank # 0384 assessed as fungal growth inhibition by double dilution method; format: functional; conditions: Candidozyma auris; in short: as §1
[Candida] auris [12] = Antifungal activity against Candida auris AR Bank # 0390 assessed as fungal growth inhibition by double dilution method; format: functional; conditions: Candidozyma auris; in short: as §1
Cryptococcus neoformans = experiment: Antifungal activity against Cryptococcus neoformans ATCC MYA-895 assessed as fungal growth inhibition by double dilution method; format: functional; in short: as §1
Aspergillus terreus = experiment: Antifungal activity against Aspergillus terreus ATCC MYA-3633 assessed as fungal growth inhibition by double dilution method; format: functional
Aspergillus fumigatus [13] = experiment: Antifungal activity against Aspergillus fumigatus NRRL 163 assessed as fungal growth inhibition by double dilution method; format: functional
Aspergillus flavus = experiment: Antifungal activity against Aspergillus flavus ATCC MYA-3631 assessed as fungal growth inhibition by double dilution method; format: functional
Aspergillus nidulans = experiment: Antifungal activity against Aspergillus nidulans ATCC 38163 assessed as fungal growth inhibition by double dilution method; format: functional
Aspergillus fumigatus [14] = experiment: Antifungal activity against Aspergillus fumigatus NRRL 5109 assessed as fungal growth inhibition by double dilution method; format: functional
Aspergillus fumigatus [15] = experiment: Antifungal activity against Aspergillus fumigatus NRRL 6113 assessed as fungal growth inhibition by double dilution method; format: functional
[Candida] auris [16] = Antifungal activity against Candida auris AR Bank # 381 assessed as fungal growth inhibition by double dilution method; format: functional; conditions: Candidozyma auris; in short: as §1
[Candida] auris [17] = Antifungal activity against Candida auris AR Bank # 382 assessed as fungal growth inhibition by double dilution method; format: functional; conditions: Candidozyma auris; in short: as §1
[Candida] auris [18] = Antifungal activity against Candida auris AR Bank # 383 assessed as fungal growth inhibition by double dilution method; format: functional; conditions: Candidozyma auris; in short: as §1
[Candida] auris [19] = Antifungal activity against Candida auris AR Bank # 384 assessed as fungal growth inhibition by double dilution method; format: functional; conditions: Candidozyma auris; in short: as §1
[Candida] auris [20] = Antifungal activity against Candida auris AR Bank # 385 assessed as fungal growth inhibition by double dilution method; format: functional; conditions: Candidozyma auris; in short: as §1
[Candida] auris [21] = Antifungal activity against Candida auris AR Bank # 386 assessed as fungal growth inhibition by double dilution method; format: functional; conditions: Candidozyma auris; in short: as §1
[Candida] auris [22] = Antifungal activity against Candida auris AR Bank # 387 assessed as fungal growth inhibition by double dilution method; format: functional; conditions: Candidozyma auris; in short: as §1
[Candida] auris [23] = Antifungal activity against Candida auris AR Bank # 388 assessed as fungal growth inhibition by double dilution method; format: functional; conditions: Candidozyma auris; in short: as §1
[Candida] auris [24] = Antifungal activity against Candida auris AR Bank # 389 assessed as fungal growth inhibition by double dilution method; format: functional; conditions: Candidozyma auris; in short: as §1
[Candida] auris [25] = Antifungal activity against Candida auris AR Bank # 390 assessed as fungal growth inhibition by double dilution method; format: functional; conditions: Candidozyma auris; in short: as §1
Candida duobushaemulonii [26] = experiment: Antifungal activity against Candida duobushaemulonii AR Bank # 391 assessed as fungal growth inhibition by double dilution method; format: functional; conditions: Candidozyma duobushaemuli; in short: as §1
Candida duobushaemulonii [27] = experiment: Antifungal activity against Candida duobushaemulonii AR Bank # 392 assessed as fungal growth inhibition by double dilution method; format: functional; conditions: Candidozyma duobushaemuli; in short: as §1
[Candida] haemuloni [28] = Antifungal activity against Candida haemulonii AR Bank # 393 assessed as fungal growth inhibition by double dilution method; format: functional; conditions: Candidozyma haemuli; in short: as §1
Candida duobushaemulonii [29] = experiment: Antifungal activity against Candida duobushaemulonii AR Bank # 394 assessed as fungal growth inhibition by double dilution method; format: functional; conditions: Candidozyma duobushaemuli; in short: as §1
[Candida] haemuloni [30] = Antifungal activity against Candida haemulonii AR Bank # 395 assessed as fungal growth inhibition by double dilution method; format: functional; conditions: Candidozyma haemuli; in short: as §1
Kodamaea ohmeri = experiment: Antifungal activity against Kodamaea ohmeri AR Bank # 396 assessed as fungal growth inhibition by double dilution method; format: functional; in short: as §1
Pichia kudriavzevii [31] = experiment: Antifungal activity against Pichia kudriavzevii AR Bank # 397 assessed as fungal growth inhibition by double dilution method; format: functional; in short: as §1
Clavispora lusitaniae = experiment: Antifungal activity against Clavispora lusitaniae AR Bank # 398 assessed as fungal growth inhibition by double dilution method; format: functional; in short: as §1
Saccharomyces cerevisiae [32] = experiment: Antifungal activity against Saccharomyces cerevisiae AR Bank # 399 assessed as fungal growth inhibition by double dilution method; format: functional; in short: as §1
Saccharomyces cerevisiae [33] = experiment: Antifungal activity against Saccharomyces cerevisiae AR Bank # 400 assessed as fungal growth inhibition by double dilution method; format: functional; in short: as §1
J774.A1 = experiment: Cytotoxicity against J774A.1 cells assessed as reduction in cell viability at 31.3 microg/ml; format: toxicity, cell-based; conditions: mouse, dose 31.3 µg/ml
In short: (§3)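 Cells in DMEM with 10% FBS and 1% Pen/Strep, seeded at 10,000 cells/well and held overnight at 37 °C, 5% CO2. Compounds added at final 31.3-0.12 µg/mL (0.05% DMSO vehicle) for 24 h. Resazurin then added for 6 h; fluorescence read at ex 560/em 590. Triton X-100 1% as positive control; values normalized to vehicle. Run in quadruplicate.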

HEK293 = experiment: Cytotoxicity against human HEK-293 cells assessed as reduction in cell viability at 31.3 microg/ml; format: toxicity, cell-based; conditions: dose 31.3 µg/ml; in short: as §3
HepG2 = experiment: Cytotoxicity against human HepG2 cells assessed as reduction in cell viability upto 31.3 microg/ml; format: toxicity, cell-based; conditions: dose < 31.3 µg/ml; in short: as §3

SMILES: O=C(NNc1ccc(F)cc1F)c1cnccn1
- MIC (Candida albicans [1]): 0.24 µg/mL (≈ 0.959 µM)
- MIC (Candida albicans [2]): 0.98 µg/mL (≈ 3.92 µM)
- MIC (Candida albicans [3]): 0.98 µg/mL (≈ 3.92 µM)
- MIC (Candida albicans [4]): 0.98 µg/mL (≈ 3.92 µM)
- MIC (Candida albicans [5]): 3.9 µg/mL (≈ 15.6 µM)
- MIC (Candida albicans [6]): 0.49 µg/mL (≈ 1.96 µM)
- MIC (Candida albicans [7]): 0.49 µg/mL (≈ 1.96 µM)
- MIC (Nakaseomyces glabratus [8]): 0.98 µg/mL (≈ 3.92 µM)
- MIC (Pichia kudriavzevii [9]): 0.24 µg/mL (≈ 0.959 µM)
- MIC (Nakaseomyces glabratus [10]): 3.9 µg/mL (≈ 15.6 µM)
- MIC ([Candida] auris [11]): 3.9 µg/mL (≈ 15.6 µM)
- MIC ([Candida] auris [12]): 0.98 µg/mL (≈ 3.92 µM)
- MIC (Cryptococcus neoformans): 0.24 µg/mL (≈ 0.959 µM)
- MIC (Aspergillus terreus): 0.98 µg/mL (≈ 3.92 µM)
- MIC (Aspergillus fumigatus [13]): > 31.3 µg/mL
- MIC (Aspergillus flavus): 7.8 µg/mL (≈ 31.2 µM)
- MIC (Aspergillus nidulans): 0.49 µg/mL (≈ 1.96 µM)
- MIC (Aspergillus fumigatus [14]): > 31.3 µg/mL
- MIC (Aspergillus fumigatus [15]): > 31.3 µg/mL
- MIC ([Candida] auris [16]): 3.9 µg/mL (≈ 15.6 µM)
- MIC ([Candida] auris [17]): 1.95 µg/mL (≈ 7.79 µM)
- MIC ([Candida] auris [18]): 0.98 µg/mL (≈ 3.92 µM)
- MIC ([Candida] auris [19]): 3.9 µg/mL (≈ 15.6 µM)
- MIC ([Candida] auris [20]): 0.98 µg/mL (≈ 3.92 µM)
- MIC ([Candida] auris [21]): 0.49 µg/mL (≈ 1.96 µM)
- MIC ([Candida] auris [22]): 0.49 µg/mL (≈ 1.96 µM)
- MIC ([Candida] auris [23]): 0.49 µg/mL (≈ 1.96 µM)
- MIC ([Candida] auris [24]): 0.49 µg/mL (≈ 1.96 µM)
- MIC ([Candida] auris [25]): 0.98 µg/mL (≈ 3.92 µM)
- MIC (Candida duobushaemulonii [26]): 0.49 µg/mL (≈ 1.96 µM)
- MIC (Candida duobushaemulonii [27]): 0.24 µg/mL (≈ 0.959 µM)
- MIC ([Candida] haemuloni [28]): 0.24 µg/mL (≈ 0.959 µM)
- MIC (Candida duobushaemulonii [29]): 7.8 µg/mL (≈ 31.2 µM)
- MIC ([Candida] haemuloni [30]): 1.95 µg/mL (≈ 7.79 µM)
- MIC (Kodamaea ohmeri): 0.98 µg/mL (≈ 3.92 µM)
- MIC (Pichia kudriavzevii [31]): 1.95 µg/mL (≈ 7.79 µM)
- MIC (Clavispora lusitaniae): 3.9 µg/mL (≈ 15.6 µM)
- MIC (Saccharomyces cerevisiae [32]): 7.8 µg/mL (≈ 31.2 µM)
- MIC (Saccharomyces cerevisiae [33]): 1.95 µg/mL (≈ 7.79 µM)
- Activity (J774.A1): Non-Toxic
- Activity (HEK293): Non-Toxic
- Activity (HepG2): Non-Toxic

Reference: ChEMBL document CHEMBL5329156, “Discovery and development of novel substituted monohydrazides as potent antifungal agents” (RSC Med Chem, 2023)
